Compounds with a hit are over-represented: about 2.1% of the library has one in this group of screens.
TRPN1 ag = zebrafish TRPN1 (NompC) channel agonism. HEK293 zebrafish TRPN1-YFP, Fluo-8 calcium fluorescence; 100% = response to 87 µM carbachol. activation, % at 3 µM. 220,000 tested, 0.18% active. AID 1424;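 active = activation above its plate's cutoff, the mean activation of test wells on that plate plus 3 SD, cut at about 19% in these data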
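Assay system: Zebrafish TRPN1-YFP in HEK293 cells | Incubation: Dye loading 1 h at 37 °C, then 30 min room temperature | Measured by: Kinetic Fluo-8 fluorescence, ex 470-495, em 515-575 nm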
CRFR2-BP ag = CRF-BP/CRF-R2 complex agonism | HEK293 CRF-R2/CRF-BP, calcium dye fluorescence (FLIPR); percent of saturating CRF peptide response | AID 588473 | activation, % at 13.2 µM | 350,000 tested, 0.46% active;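 active = activation of at least 50%, plus an integration ratio under a set limit after plate pattern correction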
CRFR2-BP antag = CRF-BP/CRF-R2 complex antagonism | HEK293 CRF-R2/CRF-BP, CRF-induced calcium fluorescence | inhibition, % at 11.8 µM | 350,000 tested, 0.59% active | AID 588475;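 active = inhibition of the ligand-induced calcium signal above about 50% at the single tested concentration, limit read from the data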
IMP-1 inh-1 = inhibitors of Pseudomonas aeruginosa IMP-1 metallo-beta-lactamase; purified IMP-1, nitrocefin hydrolysis, epi-absorbance fluorescence; inhibition, % at 5.6 µM; 290,000 tested, 0.45% active; AID 1556;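 active = inhibition above the mean plus 3 SD of all compounds in the same screening run, cut at about 4.5% in these data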
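Assay system: purified recombinant IMP-1 beta-lactamase. Input: IMP-1 0.2 nM before substrate addition. Buffer or medium: Zinc- and detergent-supplemented HEPES buffer, pH 7.1. Schedule: 25 °C, 15 min preincubation, 25 min reaction. Signal: Epi-absorbance fluorescence, 480 nm excitation, 530 nm emission. Evaluation: percent inhibition from optical density relative to buffer-blank wells.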
TRPML3 agonist = human mucolipin-3 channel agonism. 220,000 tested, 0.29% active. activation, % at 3 µM. HEK293 TRPML3-YFP, Fluo-8 calcium fluorescence; 100% = the carbachol control signal. Q8TDD5. AID 1448;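 active = activation above its plate's cutoff, the mean activation of the plate's test wells plus 3 SD, cut at about 12% in these data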
Target sequence (Q8TDD5 whole entry, looked up): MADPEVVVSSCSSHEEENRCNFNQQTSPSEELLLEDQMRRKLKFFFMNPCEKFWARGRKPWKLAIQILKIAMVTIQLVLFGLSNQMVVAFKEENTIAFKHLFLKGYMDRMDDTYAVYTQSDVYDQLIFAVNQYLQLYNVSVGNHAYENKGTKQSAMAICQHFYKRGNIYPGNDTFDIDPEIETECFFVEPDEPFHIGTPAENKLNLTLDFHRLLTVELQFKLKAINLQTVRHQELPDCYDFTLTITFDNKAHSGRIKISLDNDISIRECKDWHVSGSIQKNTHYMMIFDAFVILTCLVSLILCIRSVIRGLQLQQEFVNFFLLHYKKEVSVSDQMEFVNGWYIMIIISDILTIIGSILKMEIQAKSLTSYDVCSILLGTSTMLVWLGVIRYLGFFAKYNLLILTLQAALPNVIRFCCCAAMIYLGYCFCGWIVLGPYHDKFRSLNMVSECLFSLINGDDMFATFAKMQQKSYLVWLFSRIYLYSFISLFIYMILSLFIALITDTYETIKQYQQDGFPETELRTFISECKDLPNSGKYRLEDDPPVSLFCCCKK
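Test system: TRPML3-YFP stable HEK293 cells. Doses: single point at 3 µM. Incubation: dye loading 1 h 37 °C then 30 min ambient, 125 s read. Signal: Fluo-8 calcium dye fluorescence, ex 470-495, em 515-575 nm. Measure: percent activation from peak-to-basal fluorescence ratio, scaled between DMSO and carbachol.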
VIM-2 inhibitor = inhibitors of Pseudomonas aeruginosa VIM-2 metallo-beta-lactamase. purified VIM-2, nitrocefin hydrolysis, epi-absorbance fluorescence. 290,000 tested, 0.89% active. inhibition, % at 5.6 µM. AID 1527;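 active = inhibition above the mean of all tested compounds plus 3 SD, cutoff set per screening run, cut at about 7.5% in these data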;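 note: red hydrolysis product quenches plate fluorescence so inhibitors raise well fluorescence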
IMP-1 inh-2 = blocks IMP-1 metallo-beta-lactamase in VIM-2 selectivity screen | 1,300 tested, under 10 active | shares compounds with VIM-2 inhibitor | AID 1856 | inhibition, % at 5.6 µM | purified IMP-1, nitrocefin hydrolysis, epi-absorbance fluorescence; call rule not given here
VIM-2 FRET ctr = VIM-2 FRET inhibition, artifact counter-screen; shares compounds with VIM-2 inhibitor; purified VIM-2, CCF2 FRET substrate hydrolysis; inhibition, % at 5.6 µM; 1,300 tested, 23% active; AID 1857;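 active = inhibition above the mean of all tested compounds plus 3 SD, cut at about 19% in these data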
TEM-1 inh = blocks E. coli TEM-1 beta-lactamase in VIM-2 selectivity screen | shares compounds with VIM-2 inhibitor | Purified TEM-1, nitrocefin hydrolysis, epi-absorbance fluorescence | inhibition, % at 5.6 µM | 1,300 tested, 3% active | AID 1866;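 active = inhibition above that campaign's mean inhibition plus 3 SD, cut at about 0.46% in these data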
VIM-2 confirm 2 = confirmation of P. aeruginosa VIM-2 metallo-beta-lactamase inhibitors. AID 2187. purified VIM-2, nitrocefin hydrolysis, epi-absorbance. shares compounds with VIM-2 inhibitor. inhibition, % at 5.6 µM. 1,300 tested, 96% active;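 active = inhibition of the VIM-2 beta-lactamase enzyme above about 11% from the earlier first-round screen, limit read from the data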
Hits are given with their value; i = inactive; nt = no result given.

SMILES	TRPN1 ag	CRFR2-BP ag	CRFR2-BP antag	IMP-1 inh-1	TRPML3 agonist	VIM-2 inhibitor	IMP-1 inh-2	VIM-2 FRET ctr	TEM-1 inh	VIM-2 confirm 2
Cc1onc(-c2ccccc2)c1C(=O)N/N=C/c1ccco1	i	i	i	i	i	34	i	i	i	i
CC1=C(C(=O)OCCOC(C)C)C(c2cccc3ccccc23)NC(=O)N1 (stereo not drawn)	nt	i	i	nt	nt	nt	nt	nt	nt	nt
Cc1c(NC(=O)COC(=O)c2cccn2C)c(=O)n(-c2ccccc2)n1C	nt	i	i	nt	nt	nt	nt	nt	nt	nt
Cc1cccc(NC(=O)COc2ccc(-c3nn(C)c(=O)c4ccccc34)cc2)c1	nt	i	i	i	nt	16	i	i	i	18
CCCOc1ccccc1C(=O)Nc1ccc(S(=O)(=O)N2CCN(C)CC2)cc1	nt	i	i	i	nt	51	i	i	i	65
CC(C(=O)NCc1ccccc1)n1cc([N+](=O)[O-])cn1 (stereo not drawn)	nt	i	i	i	nt	i	nt	nt	nt	nt
CCn1c(SCC(=O)c2c(N)n(C3CC3)c(=O)[nH]c2=O)nnc1-c1ccoc1C	nt	i	i	nt	nt	nt	nt	nt	nt	nt
Cc1ccc2nc3c(cc(C(=O)NC4CCCCC4)c(=N)n3C3CCCCC3)c(=O)n2c1	nt	i	i	i	nt	i	nt	nt	nt	nt
CN(C)S(=O)(=O)c1ccc(C(=O)NCc2ccc3[nH]c4c(c3c2)CCCC4)cc1	i	i	i	i	i	14	i	28	i	25
CC(Oc1ccccc1)C(=O)Nc1ccc(NC(=O)c2ccccc2)cc1 (stereo not drawn)	nt	i	i	i	nt	i	nt	nt	nt	nt
Cc1cc2cc(C)c3nnc(SCC(=O)NCc4ccco4)n3c2cc1C	i	i	i	i	i	13	i	i	i	24
CCOc1ccc(CCNC(=O)COC(=O)c2ccc[nH]c2=O)cc1OCC	nt	i	i	nt	nt	nt	nt	nt	nt	nt
COC(=O)c1cnc(NNS(=O)(=O)c2ccc(C(F)(F)F)cc2)nc1C(F)(F)F	i	i	i	i	i	i	nt	nt	nt	nt
CCc1nnc2c(N(C)C)nc3ccccc3n12	i	i	i	i	i	16	i	i	i	31
c1ccc2c(c1)ncn2-c1ccc(-c2ccnc3ncnn23)cc1	i	i	i	i	i	30.3	i	i	i	64.8
CCOC(=O)c1c(C)n(-c2ccc(C)cc2)c2ccc(OCC(O)CN3CCN(C)CC3)cc12 (stereo not drawn)	i	i	i	i	i	15.2	i	i	i	26.4
O=C(Nc1ccc(C(=O)NCCCN2CCCCC2)cc1)C1=CSCCO1	nt	i	i	i	nt	i	nt	nt	nt	nt
CC(=O)Nc1ccccc1-c1ccc(C)o1	i	i	i	i	i	i	nt	nt	nt	nt
COC(=O)c1c(C)cc(C)n2c1nc1ccccc12	i	i	i	i	i	15	i	i	i	28
O=C(N/N=C/c1ccccc1Br)c1cccc(S(=O)(=O)N2CCOCC2)c1	nt	i	i	nt	nt	nt	nt	nt	nt	nt
O=C(Nc1cc([N+](=O)[O-])ccc1O)c1cccc([N+](=O)[O-])c1	nt	i	i	i	nt	i	nt	nt	nt	nt
COCCCN1C(=O)C(CC(=O)NCc2cccs2)CC(C(=O)N(C)C)=C1C (stereo not drawn)	nt	i	i	nt	nt	nt	nt	nt	nt	nt
Oc1c(Br)cc(/C=N/n2c(-c3ccccc3)n[nH]c2=S)c(Br)c1O	nt	nt	nt	i	nt	i	nt	nt	nt	nt
CCN(CC)CCCNc1nc2cc(OC)c(OC)cc2c2nc(-c3cccnc3)nn12	i	i	i	i	i	22.3	i	i	i	42.4
CCN1CCCC1CNC(=O)c1ccc2c(c1)NC(=O)/C(=C\c1ccc(OC)c(OC)c1)S2 (stereo not drawn)	nt	i	i	i	nt	21	i	i	i	24
SMILES	TRPN1 ag	CRFR2-BP ag	CRFR2-BP antag	IMP-1 inh-1	TRPML3 agonist	VIM-2 inhibitor	IMP-1 inh-2	VIM-2 FRET ctr	TEM-1 inh	VIM-2 confirm 2
COc1cc(C(C)=O)ccc1OCC(=O)Nc1cc(C)on1	nt	i	i	nt	nt	nt	nt	nt	nt	nt
Cc1cc(=O)oc2c3c(cc(OCC(=O)NCCCn4ccnc4)c12)OC(C)(C)CC3	nt	i	i	i	nt	15	i	i	i	22
CCOC(=O)C1=CC[C@]2(C)c3c(c4ccccc4n3C)C(=O)C1N2C	nt	i	i	nt	nt	nt	nt	nt	nt	nt
O=C(NC(=S)Nc1ccccc1N1CCCC1)c1ccco1	i	i	i	i	i	12	i	36	i	19
Cc1ccc(NS(=O)(=O)c2ccc(OCC(=O)NCc3ccccn3)cc2)cc1	nt	i	i	i	nt	i	nt	nt	nt	nt
O=C(CSc1nnc(NC(=O)C2CCCCC2)s1)NCc1ccco1	i	i	i	i	i	28	i	62	i	43
O=C(Nc1ccc(OC(F)(F)F)cc1)C1CCCN(S(=O)(=O)c2cnc[nH]2)C1 (stereo not drawn)	nt	i	i	i	nt	i	nt	nt	nt	nt
O=C(O)CN1C(=O)/C(=C\c2ccc(OC(=O)c3ccco3)cc2)SC1=S	nt	i	i	i	nt	i	nt	nt	nt	nt
CN1CCN(C(=O)c2ccc(-c3nn(C)c(=O)c4ccccc34)cc2)CC1	i	i	i	i	i	70	i	i	1.5	79
Cc1ccccc1CN1CCCC(C(=O)Nc2ccccc2Oc2cccnc2)C1 (stereo not drawn)	nt	i	i	i	nt	i	nt	nt	nt	nt
O=C(COc1ccc2c3c(c(=O)oc2c1)CCC3)NCCCN1CCOCC1	nt	i	i	i	nt	24	i	i	i	31
O=c1[nH]c2c(s1)C(c1cccnc1)C1C3CCC(C3)C1S2 (stereo not drawn)	i	i	i	i	i	84.2	i	88.7	i	82.7
CC(=O)N/N=C/c1cc(C(C)(C)C)cc(/C=N/NC(C)=O)c1O	i	76.9	i	i	i	38.5	i	i	i	54.9
Cc1cccc(/C=C2/Sc3ccc(C(=O)NCCCN4CCOCC4)cc3NC2=O)c1	nt	nt	nt	i	nt	18	i	23	i	12
CN(C)CCNC(=O)c1csc(Nc2cccc3ccccc23)n1	nt	i	i	i	nt	13	i	i	i	22
Cc1nccc(-c2ccc(-n3cnc4ccccc43)cc2)n1	i	i	i	i	i	17.1	i	i	i	33.4
Cc1cc(OCC(=O)Nc2cccnc2)c2c(C)c(C)c(=O)oc2c1	nt	i	i	i	nt	61	i	i	i	68
CCN(CC)CCCNC(=O)C1CCN(c2ncnc3c2sc2cccc(F)c23)CC1	i	i	i	i	i	27	i	i	i	39
Cc1cc2c(c(C)c1Cl)C(c1ccc3c(c1)OCO3)CC(=O)O2 (stereo not drawn)	nt	i	i	nt	nt	nt	nt	nt	nt	nt

Source: PubChem (several laboratories)
